Test results taken from ChEMBL document CHEMBL2380272, “Biological evaluation of bisbenzaldehydes against four Mycobacterium species” (Eur J Med Chem, 2013).
Converted amounts (≈) assume the structure as drawn.

Tests used:
[1] = Genotoxicity in human HepG2/C3A cells assessed as DNA fragmentation at 10 uM after 24 hrs by alkaline comet assay (reference value: 6.65%); type: toxicity, cell-based
Outline: (§1)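 Alkaline comet assay. C3A cells, 40,000/well, recovered overnight, then exposed 24 h at 37 °C, 5% CO2 to 0.1–10 µM final, diluted in DMEM + 10% FCS from 1 mM DMSO stock. Cells embedded in low-melting agarose, lysed 1 h, denatured 40 min at pH > 13, electrophoresed 20 min at 300 mA, about 17 °C. Gel red stain, % tail DNA scored by fluorescence microscopy. EMS 0.5 and 0.75 mM as positive control. Mann–Whitney U test.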

[2] = Genotoxicity in human HepG2/C3A cells assessed as DNA fragmentation at 3 uM after 24 hrs by alkaline comet assay (reference value: 6.65%); type: toxicity, cell-based; outline: as §1
[3] = Genotoxicity in human HepG2/C3A cells assessed as DNA fragmentation at 1 uM after 24 hrs by alkaline comet assay (reference value: 6.65%); type: toxicity, cell-based; outline: as §1
[4] = Genotoxicity in human HepG2/C3A cells assessed as DNA fragmentation at 0.1 uM after 24 hrs by alkaline comet assay (reference value: 6.65%); type: toxicity, cell-based; outline: as §1
[5] = Genotoxicity in human HepG2/C3A cells assessed as DNA fragmentation at 0.3 uM after 24 hrs by alkaline comet assay (reference value: 6.65%); type: toxicity, cell-based; outline: as §1
Salmonella typhimurium [6] = assay: Genotoxicity in recombinant Salmonella typhimurium TA104 expressing Vibrio fisheri luxabcd genes under transcriptional control of recN2-4 promoter assessed as concentration required to cause DNA damage measured every 5 mins for 4 hrs by vitotox assay in presence of S9 fraction; type: toxicity, organism-based; details: salmonella enterica subsp. enterica serovar typhimurium, s9, 4 h
Outline: (§2)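 VITOTOX genox strain TA104 recN2-4 (recN promoter driving lux). Grown 16 h at 36 °C in poor LB, diluted 125-fold and shaken 1 h, then diluted 10-fold; rat aroclor S9 added for +S9 runs. Incubated at 30 °C with light read every 5 min for 4 h. Signal/noise = exposed over unexposed light. Highest concentration tested 10 µM.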

[7] = Toxicity in recombinant Salmonella typhimurium TA104 expressing luxabcd genes under transcriptional control of constitutive pr1 promoter assessed as concentration required to reduce cell viability measured every 5 mins for 4 hrs by vitotox assay in presence of S9 fraction; type: organism-based; details: salmonella enterica subsp. enterica serovar typhimurium; read-out: Activity
Outline: (§3)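 Cytox strain TA104 pr1 (constitutive promoter driving lux), run alongside the genox strain. Grown in poor LB at 36 °C for 16 h, diluted 125-fold and shaken 1 h, then diluted 10-fold, with or without aroclor-rat S9. Luminescence read at 30 °C every 5 min over 4 h; a drop in light signal indicates reduced viability. Top concentration 10 µM.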

Salmonella typhimurium [8] = assay: Toxicity in recombinant Salmonella typhimurium TA104 expressing luxabcd genes under transcriptional control of constitutive pr1 promoter assessed as concentration required to reduce cell viability measured every 5 mins for 4 hrs by vitotox assay in absence of S9 fraction; type: organism-based; details: salmonella enterica subsp. enterica serovar typhimurium; outline: as §3
Salmonella typhimurium [9] = assay: Genotoxicity in recombinant Salmonella typhimurium TA104 expressing Vibrio fisheri luxabcd genes under transcriptional control of recN2-4 promoter assessed as concentration required to cause DNA damage measured every 5 mins for 4 hrs by vitotox assay in absence of S9 fraction; type: toxicity, organism-based; details: salmonella enterica subsp. enterica serovar typhimurium; outline: as §2
[10] = Cytotoxicity against human HepG2/C3A cells assessed as cell viability at 180 uM after 24 hrs by neutral red uptake assay relative to control; type: cell-based; details: read-out: Activity
Outline: (§4)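 C3A cells grown in DMEM + 10% FCS, 40 000 cells/well, recovered overnight at 37 °C, 5% CO2. Exposed 24 h to serial dilutions in DMEM + 10% FCS from 18 mM DMSO stocks, DMSO limited to 1%. Neutral red added for 3 h, cells washed, dye extracted with ethanol/acetic acid (50%/1%), OD read at 540 nm with 620 nm reference. Viability expressed as % of untreated cells.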

[11] = Cytotoxicity against human HepG2/C3A cells assessed as cell viability at 120 uM after 24 hrs by neutral red uptake assay relative to control; type: cell-based; details: read-out: Activity; outline: as §4
[12] = Cytotoxicity against human HepG2/C3A cells assessed as cell viability at 60 uM after 24 hrs by neutral red uptake assay relative to control; type: cell-based; details: read-out: Activity; outline: as §4
[13] = test system: Mycobacterium tuberculosis; assay: Antimycobacterial activity against Mycobacterium tuberculosis H37Rv infected in mouse J774.A1 cells at 1 MOI assessed as intracellular bacterial growth inhibition at 0.1 uM after 1 hr by luciferase reporter gene assay relative to control; type: functional; details: J774.A1, 1 h, read-out: GI
[14] = test system: Mycobacterium tuberculosis; assay: Antimycobacterial activity against Mycobacterium tuberculosis H37Rv infected in mouse J774.A1 cells at 1 MOI assessed as intracellular bacterial growth inhibition at 1 uM after 1 hr by luciferase reporter gene assay relative to control; type: functional; details: J774.A1, 1 h, read-out: GI
[15] = test system: Mycobacterium tuberculosis; assay: Antimycobacterial activity against Mycobacterium tuberculosis H37Rv infected in mouse J774.A1 cells at 1 MOI assessed as intracellular bacterial growth inhibition at 10 uM after 1 hr by luciferase reporter gene assay relative to control; type: functional; details: J774.A1, 1 h, read-out: GI
[16] = Selectivity index, ratio of NI50 for human HepG2/C3A cells to MIC50 for Mycobacterium tuberculosis H37Rv ATCC 27294; type: functional
[17] = Potency index, ratio of MIC50 for Mycobacterium avium subsp. paratuberculosis ATCC 19698 to MIC50 for Mycobacterium bovis AN5; type: functional
[18] = Potency index, ratio of MIC50 for Mycobacterium avium subsp. avium ATCC 15769 to MIC50 for Mycobacterium bovis AN5; type: functional
Mycobacterium ulcerans = assay: Antimycobacterial activity against Mycobacterium ulcerans 1615 assessed as growth inhibition after 6 days by luciferase reporter gene assay; type: functional; details: Mycobacterium ulcerans, 1615, 144 h
Outline: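 M. ulcerans 1615 carrying pSMT1 luciferase reporter plasmid, stock grown as surface pellicle on Sauton medium, cultured at 32 °C. Serial compound dilutions in 7H9 + 10% FCS from 10 mM DMSO stocks, tested in triplicate. Filtered bacteria added at 50 000 RLU/mL. After 6 days, wells collected and washed with PBS, 1% n-decanal in ethanol added, light read over 10 s. MIC50 = concentration giving 50% inhibition versus untreated.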

[19] = test system: Mycobacterium avium subsp. paratuberculosis; assay: Antimycobacterial activity against Mycobacterium avium subsp. paratuberculosis ATCC 19698 assessed as growth inhibition after 6 days by luciferase reporter gene assay; type: functional; details: ATCC 19698, 144 h
Outline: (§5)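 Mycobacteria carrying the pSMT1 luciferase reporter plasmid. Compounds came from 10 mM DMSO stocks and were serially diluted in 7H9 + 10% FCS. Thawed bacteria were filtered, recovered 1 h at 37 °C, then added at 50 000 RLU/mL. After 6 days of culture, light was read for 10 s after adding 1% n-decanal. Triplicates were run, and MIC50 was the concentration giving 50% growth inhibition.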

[20] = Antimycobacterial activity against Mycobacterium avium subsp. avium ATCC 15769 assessed as growth inhibition after 6 days by luciferase reporter gene assay; type: functional; details: ATCC 15769, 144 h; outline: as §5
[21] = test system: Mycobacterium tuberculosis; assay: Antimycobacterial activity against Mycobacterium tuberculosis H37Rv ATCC 27294 assessed as growth inhibition after 6 days by luciferase reporter gene assay; type: functional; details: H37Rv ATCC 27294, 144 h; outline: as §5
[22] = test system: Mycobacterium tuberculosis; assay: Antimycobacterial activity against Mycobacterium tuberculosis H37Rv ATCC 27294 assessed as growth inhibition at 0.1 uM after 6 days by luciferase reporter gene assay relative to control; type: functional; details: H37Rv ATCC 27294, 144 h, read-out: GI
Outline: (§6)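 Luminescent M. tb H37Rv (hsp60-driven luciferase) in 7H9 + 10% FCS was seeded at 50 000 RLU/mL. Compounds were tested at 10, 1 and 0.1 µM from 10 mM DMSO stocks. After 6 days, luminescence was read with 1% n-decanal. Growth inhibition (%) was expressed against untreated culture, with triplicates.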

[23] = test system: Mycobacterium tuberculosis; assay: Antimycobacterial activity against Mycobacterium tuberculosis H37Rv ATCC 27294 assessed as growth inhibition at 1 uM after 6 days by luciferase reporter gene assay relative to control; type: functional; details: H37Rv ATCC 27294, 144 h, read-out: GI; outline: as §6
[24] = test system: Mycobacterium tuberculosis; assay: Antimycobacterial activity against Mycobacterium tuberculosis H37Rv ATCC 27294 assessed as growth inhibition at 10 uM after 6 days by luciferase reporter gene assay relative to control; type: functional; details: H37Rv ATCC 27294, 144 h, read-out: GI; outline: as §6

Q: Which results are given for `O=Cc1ccc(OCCCCCCCCCCCCOc2ccc(C=O)cc2)cc1`?
A: Activity [1]: 6.97%; Activity [2]: 7.44%; Activity [3]: 7.62%; Activity [4]: 5.72%; Activity [5]: 7.64%; Activity (Salmonella typhimurium [6]): > 10 µM; MCC at 4 h [7]: > 10 µM; Activity (Salmonella typhimurium [8]): > 10 µM; Activity (Salmonella typhimurium [9]): > 10 µM; viability at 24 h, 180 µM [10]: 68.1%; viability at 24 h, 120 µM [11]: 89.9%; viability at 24 h, 60 µM [12]: 101%; intracellular bacterial growth inhibition at 0.1 µM [13]: 13.5%; percent inhibition of intracellular bacterial growth at 1 µM [14]: 53.1%; intracellular bacterial growth inhibition at 10 µM [15]: 74%; Selectivity Index [16]: >346.2; Ratio [17]: 5; Ratio [18]: 5; MIC50 (Mycobacterium ulcerans): 8.21 µM (≈ 3.37 µg/mL); MIC50 [19]: 4.75 µM (≈ 1.95 µg/mL); MIC50 [20]: 5.01 µM (≈ 2.06 µg/mL); MIC50 [21]: 0.52 µM (≈ 0.213 µg/mL); inhibition of growth at 0.1 µM [22]: 26%; inhibition of growth at 1 µM [23]: 81%; inhibition of growth at 10 µM [24]: 100%
